Experiments:
Rattus norvegicus [1] = experiment: Total clearance in rat assessed as (E)-3-(4-(1-(2-(5-chloropyrimidin-2-yl)-3-cyclopentyl-1-methyl-1H-indole-6-carboxamido)cyclobutanecarboxamido)-2-ethoxyphenyl)acrylic acid at 2 mg/kg, iv; conditions: in vivo
Rhesus monkey = experiment: AUC in monkey assessed as (E)-3-(4-(1-(2-(5-chloropyrimidin-2-yl)-3-cyclopentyl-1-methyl-1H-indole-6-carboxamido)cyclobutanecarboxamido)-2-ethoxyphenyl)acrylic acid at 10 mg/kg using 10.6% PEG400, 5.4% Cremophor EL, 2.6% Labrasol, 1.4% Capmul MCM in water (80%) vehicle; format: ADME, organism-based, Macaca mulatta, Plasma; set-up: dose 10 mg/kg; conditions: in vivo
Rattus norvegicus [2] = experiment: AUC in rat plasma assessed as (E)-3-(4-(1-(2-(5-chloropyrimidin-2-yl)-3-cyclopentyl-1-methyl-1H-indole-6-carboxamido)cyclobutanecarboxamido)-2-ethoxyphenyl)acrylic acid at 10 mg/kg, po using 0.5% Methyl cellulose, 0.3% Tween-80, 1% N-methylpyrrolidone in water vehicle; format: ADME, organism-based; set-up: dose 10 mg/kg, route oral; conditions: in vivo
Procedure, shortened: (§1)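 Fasted rats were given a single 10 mg/kg oral dose, with n = 3 per dose and route. Plasma was extracted by solid-phase extraction. Analysis used HPLC with diode-array UV (200–400 nm, peak height at best S/N) or LC/MS. Calibration standards were made in blank plasma, with LOQ 7–14 ng/mL. Parameters came from noncompartmental analysis.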

Canis familiaris = experiment: AUC in dog assessed as (E)-3-(4-(1-(2-(5-chloropyrimidin-2-yl)-3-cyclopentyl-1-methyl-1H-indole-6-carboxamido)cyclobutanecarboxamido)-2-ethoxyphenyl)acrylic acid at 10 mg/kg using 10.6% PEG400, 5.4% Cremophor EL, 2.6% Labrasol, 1.4% Capmul MCM in water (80%) vehicle; format: ADME, organism-based, Canis lupus familiaris, Plasma; set-up: dose 10 mg/kg; conditions: in vivo
[3] = Permeability across human Caco2 cells; format: ADME, cell-based; conditions: Caco-2
Rattus norvegicus [4] = experiment: AUC in rat plasma assessed as (E)-3-(4-(1-(2-(5-chloropyrimidin-2-yl)-3-cyclopentyl-1-methyl-1H-indole-6-carboxamido)cyclobutanecarboxamido)-2-ethoxyphenyl)acrylic acid at 10 mg/kg, po using 10.6% PEG400, 5.4% Cremophor EL, 2.6% Labrasol, 1.4% Capmul MCM in water (80%) vehicle; format: ADME, organism-based; set-up: dose 10 mg/kg, route oral; conditions: in vivo
Procedure, shortened: as §1

Rattus norvegicus [5] = experiment: AUC in rat assessed as (E)-3-(4-(1-(2-(5-chloropyrimidin-2-yl)-3-cyclopentyl-1-methyl-1H-indole-6-carboxamido)cyclobutanecarboxamido)-2-ethoxyphenyl)acrylic acid at 10 mg/kg, po using 10.6% PEG400, 5.4% Cremophor EL, 2.6% Labrasol, 1.4% Capmul MCM in water (80%) vehicle; format: ADME, organism-based, Plasma; set-up: dose 10 mg/kg, route oral; conditions: in vivo
Procedure, shortened: as §1

Rattus norvegicus [6] = experiment: AUC in rat assessed as (E)-3-(4-(1-(2-(5-chloropyrimidin-2-yl)-3-cyclopentyl-1-methyl-1H-indole-6-carboxamido)cyclobutanecarboxamido)-2-ethoxyphenyl)acrylic acid at 2 mg/kg, iv; format: ADME, organism-based, Plasma; set-up: dose 2 mg/kg, route intravenous; conditions: in vivo
Procedure, shortened: (§2)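 Overnight-fasted rats received 2 mg/kg IV in 70% PEG400:30% water, n = 3. Plasma parent drug was quantified after solid-phase extraction by HPLC-UV or LC/MS against blank-plasma calibration standards (LOQ 7–14 ng/mL). Noncompartmental analysis gave the PK parameters.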

Rattus norvegicus [7] = experiment: Cmax in rat plasma assessed as (E)-3-(4-(1-(2-(5-chloropyrimidin-2-yl)-3-cyclopentyl-1-methyl-1H-indole-6-carboxamido)cyclobutanecarboxamido)-2-ethoxyphenyl)acrylic acid at 10 mg/kg, po using 0.5% Methyl cellulose, 0.3% Tween-80, 1% N-methylpyrrolidone in water vehicle; format: ADME, organism-based; set-up: dose 10 mg/kg, route oral; conditions: in vivo
Procedure, shortened: as §1

Rattus norvegicus [8] = experiment: Cmax in rat plasma assessed as (E)-3-(4-(1-(2-(5-chloropyrimidin-2-yl)-3-cyclopentyl-1-methyl-1H-indole-6-carboxamido)cyclobutanecarboxamido)-2-ethoxyphenyl)acrylic acid at 10 mg/kg, po using 10.6% PEG400, 5.4% Cremophor EL, 2.6% Labrasol, 1.4% Capmul MCM in water (80%) vehicle; format: ADME, organism-based; set-up: dose 10 mg/kg, route oral; conditions: in vivo
Procedure, shortened: as §1

Rattus norvegicus [9] = experiment: Mean residence time in rat assessed as (E)-3-(4-(1-(2-(5-chloropyrimidin-2-yl)-3-cyclopentyl-1-methyl-1H-indole-6-carboxamido)cyclobutanecarboxamido)-2-ethoxyphenyl)acrylic acid at 2 mg/kg, iv; format: ADME, organism-based; set-up: dose 2 mg/kg, route intravenous; conditions: in vivo
Procedure, shortened: as §2

CCOc1cc(NC(=O)C2(NC(=O)c3ccc4c(C5CCCC5)c(-c5ncc(Cl)cn5)n(C)c4c3)CCC2)ccc1/C=C/C(=O)O
CL (Rattus norvegicus [1]): 2.6 mL/min/kg
AUC (Rhesus monkey): 53 µM·h
AUC (Rattus norvegicus [2]): 25.5 µM·h
AUC (Canis familiaris): 76 µM·h
Papp [3]: 13 ×10⁻⁶ cm/s
AUC (Rattus norvegicus [4]): 7.5 µM·h
AUC (Rattus norvegicus [5]): 19.3 µM·h
AUC (Rattus norvegicus [6]): 20.1 µM·h
Cmax (Rattus norvegicus [7]): 7.4 µM
Cmax (Rattus norvegicus [8]): 2.1 µM
MRT (Rattus norvegicus [9]): 2.5 h
